Tests used:
[1] = molecular target: farnesyl pyrophosphate synthase (Leishmania major); test: Inhibitory activity against FPPS in Leishmania major
[2] = molecular target: T1, Phosphotransferase (Trypanosoma cruzi, UniProt Q8ST54); test: Inhibitory activity against Trypanosoma cruzi hexokinase
T1 sequence (Q8ST54 whole entry): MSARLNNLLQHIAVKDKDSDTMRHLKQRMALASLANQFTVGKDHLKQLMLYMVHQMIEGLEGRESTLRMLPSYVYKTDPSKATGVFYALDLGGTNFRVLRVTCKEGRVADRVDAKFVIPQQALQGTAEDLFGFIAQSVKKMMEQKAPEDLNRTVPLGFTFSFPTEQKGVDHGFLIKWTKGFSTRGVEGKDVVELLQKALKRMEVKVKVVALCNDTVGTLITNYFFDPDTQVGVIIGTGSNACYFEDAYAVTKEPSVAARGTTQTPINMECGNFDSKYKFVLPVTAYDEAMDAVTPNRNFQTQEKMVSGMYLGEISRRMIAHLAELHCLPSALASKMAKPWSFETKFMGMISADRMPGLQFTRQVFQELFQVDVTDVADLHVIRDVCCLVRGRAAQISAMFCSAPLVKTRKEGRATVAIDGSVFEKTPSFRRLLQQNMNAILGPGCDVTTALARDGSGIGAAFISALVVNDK
How it was run: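 Native glycosomal T. cruzi hexokinase, purified by a previously described procedure. Activity was followed as NADPH formation at 340 nm, coupled to D-glucose-6-phosphate dehydrogenase. Inhibition was reported as IC50.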

IC50 [1] | Compound | IC50 [2]
11 µM | O=P(O)(O)C(Cc1cccc(-c2ccccc2)c1)S(=O)(=O)O (stereo not given) [2-biphenyl-3-yl-1-phosphono-ethanesulfonic acid] | –
– | CCCNC(P(=O)(O)O)P(=O)(O)O [propylaminomethylene-1,1-bisphosphonate] | > 300 µM
– | O=P(O)(O)C(NC1CC1)P(=O)(O)O [(cyclopropylamino-phosphono-methyl)-phosphonic acid] | > 300 µM
– | C[C@H](NC(P(=O)(O)O)P(=O)(O)O)c1cccc2ccccc12 [(Bis-phosphono-methyl)-((S)-1-naphthalen-1-yl-ethyl)-ammonium] | > 300 µM
– | O=P(O)(O)C(CN[C@@H](CO)c1ccccc1)P(=O)(O)O | > 300 µM
